V1R ag counter – activates human V1a receptor in oxytocin agonist counter-screen. P37288. CHO-V1R cells, Fluo-8 calcium fluorescence, agonist mode; 0% DMSO, 100% 3 nM vasopressin. activation, % at 3 µM. actives 0.25% (n = 320,000). AID 2797;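 active = activation above the mean activation of all tested compounds plus 3 SD, per screening run, cut at about 20% in these data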;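 also: signal is peak over basal fluorescence ratio across a 100 second FLIPR read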
OXTR ag – agonists of human oxytocin receptor; actives 0.32% (n = 320,000); activation, % at 3 µM; AID 2435; CHO-OTR cells, Fluo-8 calcium fluorescence; normalized: DMSO 0%, oxytocin 100%;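 active = activation above the mean of all tested compounds plus 3 SD, cutoff set per screening run, cut at about 20% in these data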;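 also: peak over basal fluorescence ratio from a 100 s FLIPR kinetic read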
TRPML3 agonist – agonists of human TRPML3 channel; HEK293 TRPML3-YFP, Fluo-8 calcium fluorescence; 100% = the carbachol control signal; activation, % at 3 µM; actives 0.29% (n = 220,000); AID 1448;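 active = activation above its plate's cutoff, the mean activation of the plate's test wells plus 3 SD, cut at about 12% in these data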;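 also: 0% = DMSO only wells and 100% = carbachol wells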
Target sequence (Q8TDD5 whole entry, looked up): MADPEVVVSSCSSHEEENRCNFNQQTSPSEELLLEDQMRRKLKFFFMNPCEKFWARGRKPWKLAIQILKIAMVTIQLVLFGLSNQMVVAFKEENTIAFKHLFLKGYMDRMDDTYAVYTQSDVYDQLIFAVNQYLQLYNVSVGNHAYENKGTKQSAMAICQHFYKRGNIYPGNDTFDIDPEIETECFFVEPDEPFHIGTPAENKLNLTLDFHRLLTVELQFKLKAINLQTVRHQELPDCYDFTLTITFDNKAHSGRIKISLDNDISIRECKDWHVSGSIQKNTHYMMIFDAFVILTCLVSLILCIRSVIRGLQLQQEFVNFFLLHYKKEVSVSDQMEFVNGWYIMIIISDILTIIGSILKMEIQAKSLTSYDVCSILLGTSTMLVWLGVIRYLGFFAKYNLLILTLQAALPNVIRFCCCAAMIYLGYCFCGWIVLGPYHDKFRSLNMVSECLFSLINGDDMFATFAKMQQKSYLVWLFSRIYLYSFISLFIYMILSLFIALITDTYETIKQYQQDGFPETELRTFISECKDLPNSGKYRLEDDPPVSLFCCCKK
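Test system: TRPML3-YFP stable HEK293 cells. Doses: single point at 3 µM. Incubation: dye loading 1 h 37 °C then 30 min ambient, 125 s read. Signal: Fluo-8 calcium dye fluorescence, ex 470-495, em 515-575 nm. Measure: percent activation from peak-to-basal fluorescence ratio, scaled between DMSO and carbachol.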
CRFBP-R2 agonist – agonists of human CRF-binding protein/CRF-R2 receptor complex; HEK293 CRF-R2/CRF-BP, calcium dye fluorescence (FLIPR); percent of saturating CRF peptide response; activation, % at 13.2 µM; actives 0.46% (n = 350,000); AID 588473;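 active = activation of at least 50%, plus an integration ratio under a set limit after plate pattern correction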;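 also: plate controls were neutral control wells without compound for no effect and CRF at EC100 for full effect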
OXTR potentiate – potentiates the human oxytocin receptor response; actives 0.061% (n = 320,000); CHO-OTR cells, Fluo-8 calcium fluorescence, potentiator mode; 0% = oxytocin EC15, 100% = EC100; activation, % at 3 µM; P30559; AID 2445;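 active = activation above that plate's cutoff, the mean activation of tested compounds plus 3 SD, cut at about 6.6% in these data, passing the limit was not always enough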;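 also: 100% uses oxytocin at 75 nM as the full agonist control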
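Assay system: CHO cell line stably expressing human OTR. Reagent: EC15 oxytocin agonist. Dosing: single dose, 3.0 µM nominal final compound concentration. Timing: compound 6 min at room temperature before oxytocin, 100 s read. Signal: kinetic Fluo-8 calcium fluorescence. Controls: oxytocin EC15 low and EC100 high.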
zfTRPN1 agonist – activates the zebrafish TRPN1 channel; actives 0.18% (n = 220,000); activation, % at 3 µM; HEK293 zebrafish TRPN1-YFP, Fluo-8 calcium fluorescence; 100% = response to 87 µM carbachol;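 active = activation above its plate's cutoff, the mean activation of test wells on that plate plus 3 SD, cut at about 19% in these data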;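 also: 0% = DMSO alone and 100% = 87 µM carbachol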
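Material: zebrafish TRPN1-YFP in HEK293 cells; Doses: single test compound dose, 3 µM nominal, 0.3% DMSO; Timing: dye loading 1 h at 37 °C, then 30 min room temperature; Technique: intracellular calcium fluorescence with Fluo-8; Benchmarks: high carbachol 87 µM, low DMSO alone.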
Starred values were filed as active, the others as inactive; nt = not tested or not shown. Sampled rows, rich in hits. Any-hit rate of the full collection: about 0.83%.

SMILES | V1R ag counter | OXTR ag | TRPML3 agonist | CRFBP-R2 agonist | OXTR potentiate | zfTRPN1 agonist
CC(C)CC(=O)Nc1ccc(C(=O)COC(=O)Cc2n[nH]c(=O)c3ccccc23)cc1 | 8 | 1 | nt | 51* | 0 | nt
Fc1ccc(-c2cc(C(F)(F)C(F)F)[nH]n2)cc1 | 32* | 39* | 10 | 78* | -21 | 13
CCN(CC)c1ccc(C(=C2C=CC(=[N+](CC)CC)C=C2)c2ccccc2)cc1 | nt | nt | nt | 91* | nt | nt
COc1ccc(S(=O)(=O)N2CCC3(CC2)CC(=O)c2ccccc2O3)cc1C | -1 | 0 | nt | -1 | -15 | nt
COc1cc(/C=C/C(=O)c2ccc3c(c2)OCO3)cc(Cl)c1O | 98* | 70* | nt | 135* | -16 | nt
NC(=O)C1CCCN1Cc1ccc2c(c1)OCO2 (configuration not stated) | nt | nt | nt | -1 | nt | nt
Cc1nnc2c(NC3CCCCC3)nc3ccccc3n12 | -1 | -1 | nt | 1 | 2 | nt
COCCn1c(N)c(N(Cc2ccccc2)C(=O)c2ccc(N3CCCC3=O)cc2)c(=O)[nH]c1=O | nt | nt | nt | -1 | nt | nt
COc1ccc(C(=O)O)cc1S(=O)(=O)Nc1ccc(N2CCCCC2)cc1 | 0 | 1 | nt | 1 | 5 | nt
Cc1cccn2c(=S)[nH]nc12 | nt | nt | nt | 0 | nt | nt
CCOc1ccc(S(=O)(=O)N2CCCCC2)c2ccccc12 | 0 | 0 | 62* | 0 | -13 | -1
CC(C)NS(=O)(=O)c1ccc(NC(=O)C(C)Oc2ccc(C(=O)c3ccccc3)cc2)cc1 (configuration not stated) | 66* | 54* | 21* | 162* | -18 | 50*
O=C(Cc1cccc(NC(=O)C2CCCN(C(=O)C3CCC3)C2)c1)Nc1ccc(C(=O)N2CCCCC2)cc1 (configuration not stated) | nt | nt | nt | 3 | nt | nt
O=C(Nc1ccc(Cl)cc1Cl)c1ccc2c(=O)n3c(nc2c1)CCC3 | 2 | 1 | nt | 29 | -6 | nt
O=C(NNC(=S)Nc1ccc(Cl)cc1)c1ccccc1OC(F)F | 8 | 12 | 3 | 51* | -13 | 4
COc1ccc2nc(/N=C/c3c(C)[nH]n(-c4ccc(C)cc4C)c3=O)sc2c1 | -1 | 0 | 0 | 65* | 1 | -1
Cc1cc(C)c(S(=O)(=O)N2CCOCC2)c(C)c1N(C)S(=O)(=O)c1ccccc1 | 1 | 0 | nt | 0 | -4 | nt
O=C(NC(C(=O)N/N=C/c1ccccc1)c1n[nH]c(=O)c2ccccc12)c1ccccc1 (configuration not stated) | 2 | -1 | 5 | 98* | -7 | 0
CC1(c2ccc(OC(F)F)cc2)NC(=O)N(CC(=O)Nc2ccc(S(N)(=O)=O)cc2)C1=O (configuration not stated) | 0 | -1 | 0 | -1 | -14 | -1
O=C(Nc1cccc(S(=O)(=O)N2CCCCC2)c1)c1ccccc1NS(=O)(=O)c1ccc(F)cc1 | 10 | 9 | 2 | 64* | -10 | 1
COc1ccc(NC(=O)c2cncn2-c2ccccc2)cc1 | 1 | 0 | nt | -1 | 2 | nt
Cc1c(Cl)ccc(S(=O)(=O)N2CCN(C)CC2)c1Cl | nt | nt | nt | 1 | nt | nt
CS(=O)(=O)N(Cc1ccc(Cl)cc1)c1ccc(C(=O)NCCSc2ccccn2)cc1 | 6 | 10 | 1 | 54* | -12 | 2
Cc1ccc(S(=O)(=O)c2cc3c(=O)n4ccccc4nc3n(Cc3ccco3)c2=N)cc1 | -1 | -2 | -1 | 66* | -12 | 2
COc1cc(S(=O)(=O)Nc2ccc(C)cc2)ccc1N=Cc1c(C)c(C#N)c(=O)n(C)c1O | 0 | -1 | 1 | 80* | 1 | -2
O=C(N/N=C1/C(=O)c2cccc3cccc1c23)c1ccc(Cl)cc1 | -1 | 4 | 0 | 52* | -9 | -1
CC[C@]12c3[nH]c4ccccc4c3CCN1C(=O)C(CC(=O)NCCC1=CCCCC1)C[C@@H]2C(=O)N1CCN(C(=O)C2CC2)CC1 (some centres not stated) | -1 | -2 | nt | 0 | -5 | nt
CCC(=O)OCC(=O)c1c(N)n(Cc2ccccc2)c(=O)n(C)c1=O | 1 | 0 | 1 | -1 | -4 | 1

From PubChem
